Bioassay records: PubChem BioAssay, several laboratories
Most compounds without a hit are left out; they make up all but 2.2% or so of the library.
PMI activator: phosphomannose isomerase (human) activation; P34949; purified human PMI, coupled resazurin fluorescence, 20 min; active compounds read high; 1 = vehicle control, 0 substrate-free wells; activation factor at 20 µM; actives 0.005% (n = 190,000); AID 1214;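 active = activation factor of 2 or more at 20 µM, relative to plate controls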
Target sequence (P34949 whole entry, looked up): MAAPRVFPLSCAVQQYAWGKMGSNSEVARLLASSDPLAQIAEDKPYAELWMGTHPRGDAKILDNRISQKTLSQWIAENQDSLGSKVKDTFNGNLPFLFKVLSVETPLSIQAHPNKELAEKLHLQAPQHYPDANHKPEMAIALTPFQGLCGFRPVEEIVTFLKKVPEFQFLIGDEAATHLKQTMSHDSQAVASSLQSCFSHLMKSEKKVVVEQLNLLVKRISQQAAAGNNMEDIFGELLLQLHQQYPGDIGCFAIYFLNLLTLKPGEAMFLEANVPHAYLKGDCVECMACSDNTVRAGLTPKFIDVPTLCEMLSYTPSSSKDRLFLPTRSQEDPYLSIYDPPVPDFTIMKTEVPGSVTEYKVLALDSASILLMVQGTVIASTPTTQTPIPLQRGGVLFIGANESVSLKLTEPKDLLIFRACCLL
Diaphorase inh: counter-screen for diaphorase-based assays: diaphorase inhibitors and chemical oxidizers; diaphorase resazurin-to-resorufin fluorescence, NADH, 16 min; bacterial (C. kluyveri) enzyme, not human; inhibition, % at 20 µM; actives 0.69% (n = 190,000);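 active = primary screen inhibition at 20 µM above a set limit, cut at about 50% in these data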;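 also: plate controls were DMSO with full reaction for no effect and wells lacking NADH for full effect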
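Assay system: diaphorase enzyme from Clostridium kluyveri. Quantity: enzyme working solution with 0.14 U/mL diaphorase. Schedule: reaction incubation of 16 min at room temperature. Technique: resorufin fluorescence, excitation 544 nm, emission 590 nm. Controls: No-NADH positive control and DMSO neutral control.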
Diaph act CS: activates diaphorase or chemically reduces, flagging diaphorase assay artifacts; activation factor at 20 µM; actives 0.005% (n = 190,000); AID 1229; Diaphorase/resazurin coupled assay, resorufin fluorescence, 16 min; active compounds read high; 1 = vehicle wells, 0 = NADH-free wells;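 active = diaphorase activity raised at least twofold by the compound at 20 µM; inactive = activation factor below 2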
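Material: purified diaphorase enzyme from Clostridium kluyveri; Also added: 0.114 mM NADH and 0.1 mM resazurin, final amounts; Doses: single compound dose of 20 µM, 1% DMSO final; Times: 16 min enzyme reaction, ambient temperature; Detection: resorufin fluorescence, excitation 544 nm, emission 590 nm; Measure: increased resorufin signal from activators or reducing compounds.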
ROMK mod: modulators of human ROMK potassium channel; actives 2% (n = 130,000); Tet-inducible ROMK, thallium flux fluorescence; actives lie on both sides; B-score at 10 µM; AID 1918; P48048;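 active = signal ratio slope over the read window, or its plate-corrected B-score, at least 3 SD from the plate mean, either direction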;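 also: B-score of the F/F0 ratio slope over 7 to 12 s after thallium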
PMI act hi M6P: PMI (human) activation, high substrate. P34949. coupled PMI enzyme assay, resazurin fluorescence, 20 min; active compounds read high; 1 = untreated enzyme, 0 = substrate-free blank. activation factor at 20 µM. actives 0.34% (n = 190,000);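 active = activation factor of 2 or more at 20 µM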
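test system = human PMI in coupled enzyme assay | medium = HEPES-buffered pH 7.4 with magnesium and detergent | also added = 1.0 mM mannose-6-phosphate substrate with 0.22 mM NADP+ | compound = 20 µM single dose | times = 20 min incubation at room temperature | measured by = resorufin fluorescence (Ex 544/Em 590 nm) from resazurin via diaphorase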
G6PDH CS: inhibits Leuconostoc G6PDH, flagging false hits in G6PDH-based assays | Purified L. mesenteroides G6PDH, diaphorase/resazurin coupled fluorescence, 45 min | inhibition, % at 5 µM | actives 0.12% (n = 200,000) | AID 1020; in the data active = inhibition above about 50%
Active calls of the source: *; x = not tested or not shown.

SMILES	PMI activator	Diaphorase inh	Diaph act CS	ROMK mod	PMI act hi M6P	G6PDH CS
O=C(NCc1cccnc1)c1ccccc1[N+](=O)[O-]	0.9	15	0.8	x	1	-10
CC(=O)Nc1ccc(C(=O)OCC(=O)N(Cc2ccccc2)C(C)(C)C)cc1	1	54*	0.5	0.0058	0.8	0
COc1ccc(OC)c2[nH]c(=O)c(CCNC(=O)c3ccc(S(=O)(=O)N4CCCC4)cc3)cc12	0.8	51*	0.5	x	0.8	5
COc1cc(/C=C2/C(=O)c3cccc([N+](=O)[O-])c3C2=O)c(Br)cc1O	0.9	50*	0.5	x	0.6	-3
Cc1ccsc1/C=N/NC(=O)c1ccncc1	1.2	-20	1.2	0.92	1.2	12
c1ccc2c3c([nH]c2c1)-c1[nH]ncc1CC3	0.5	64*	0.4	0.6	0.6	17
CS/C(=C/[N+](=O)[O-])Nc1cccc2c1C(C)CC2(C)C (centres undefined)	1	4	1	-0.8	1	-9
CCCCN1CN(S(=O)(=O)c2cccs2)c2nc3ccccc3nc21	1.6	5	1	x	2.2*	-13
CN1CCN(c2ccc(Cl)cc2NC(=O)/C=C/c2ccc(F)cc2)CC1	1	2	1	0.59	0.9	-5
C[C@H](NC(=O)c1ccco1)C(=O)Nc1cccc([N+](=O)[O-])c1	1	2	1	0.45	1	2
COc1ccc(NC(=O)C2CCCN(S(=O)(=O)c3cccnc3)C2)c(OC)c1 (centres undefined)	1	6	0.9	x	1	9
O=C(O)O	1	6	0.9	x	1	8
CNCc1ccccc1Sc1cc(O)ccc1O	0.8	32	0.7	x	0.6	58*
COc1ccc(-c2nc3cccc(C)n3c2NCC2CCCO2)cc1O (centres undefined)	1.3	1	1	-0.91	0.9	23
Oc1cc2c(cc1O)C1c3ccc(O)c(O)c3OCC1(O)C2 (centres undefined)	0.4	78*	0.2	x	0.6	32
O=C(NC(=S)Nc1ccc(S(=O)(=O)N2CCCCC2)cc1)c1ccccc1	1	14	0.9	2.8*	1.1	-1
N#Cc1c(N)n(-c2ccc(C(=O)O)cc2)c2nc3ccccc3nc12	x	x	x	0.016	x	x
CC(=O)c1ccc2c(c1)C1C=CCC1C(c1ccc(S(=O)(=O)N3CCOCC3)cc1)N2 (centres undefined)	1.4	29	0.7	0.32	1.3	-24
CNCC/C=C1/c2ccccc2CSc2ccccc21	0.9	17	0.8	-4.9*	0.9	3
CCc1ccc2oc(=O)cc(CN(C)Cc3ccccc3)c2c1	1	-2	1	-3.1*	1	4
O=C(COC(=O)CCSc1ccc(Cl)cc1)NCCc1ccccc1	0.9	55*	0.4	x	0.9	-6
CCOC(=O)N1CCN(C(=O)c2ccc(OC)c(S(=O)(=O)N3CCOCC3)c2)CC1	1.1	8	0.9	-0.014	1	-2
CCO[C@H]1OC(C(=O)N2CCN(Cc3ccc4c(c3)OCO4)CC2)=C[C@@H](c2ccc3c(c2)OCO3)[C@@H]1CCCO	0.8	15	0.8	x	0.8	16
CCNc1ccc(Br)cc(C(=O)/C=C/c2ccc(Cl)cc2Cl)c1=O	1.1	54*	0.5	x	1.3	21
CCCn1c(SCC(=O)Nc2cc(S(=O)(=O)N(C)C)ccc2OC)n[nH]c1=O	1	10	0.9	0.092	1	2
SMILES	PMI activator	Diaphorase inh	Diaph act CS	ROMK mod	PMI act hi M6P	G6PDH CS
O=C(/C=C/c1ccc(Br)cc1)NC(=S)NNC(=O)c1ccco1	1	35	0.7	-2.6	1.1	0
O=c1c2c3c(sc2[nH]c(=S)n1Cc1ccco1)CCC3	x	x	x	-5.5*	x	x
O=C(OCn1ncc(Br)c(Br)c1=O)c1ccc(F)cc1	0.9	15	0.9	-3.5*	1	15
COC(=O)c1cc(NC(=O)c2ccccc2)c(=O)oc1/C=C/Nc1ccc(Oc2ccccc2)cc1	1.1	4	1	-4.5*	1	-4
O=[N+]([O-])c1cccc(S(=O)(=O)N/N=C/c2ccc(O)cc2)c1	1.4	2	1	0.043	1.5	5
O=C1CC(NNc2ccccc2)C(=O)N1c1ccc(N2CCCCC2)cc1 (centres undefined)	1.8	-12	1.1	0.0091	2.7*	4
CC(C)(/C=N/NC(=O)CSCc1ccc(Cl)cc1)CCC#N	0.8	13	0.9	0.16	0.9	10
COn1c(C)c(C(C)=O)c2c3nonc3ccc21	0.5	53*	0.5	-0.95	0.4	42
Cc1cccc2c(CC(=O)Nc3ccccc3)noc12	0.9	10	0.9	-0.066	0.9	-1
CCOCC(=O)Nc1c(C(=O)Nc2ccc3c(c2)OCCO3)oc2ccccc12	0.9	11	0.9	-0.99	0.9	0
Nc1scc2c(C(=O)N/N=C/c3ccc(Cl)cc3)nn(-c3ccccc3)c(=O)c12	0.3	75*	0.2	x	0.4	20
O=c1c2cc(Br)ccc2nc(-c2cccc(C(F)(F)F)c2)n1O	1	19	0.8	3.7*	1	1
Cc1ccc(C(C)C)c(OCC(O)CN2CCN(CCO)CC2)c1 (centres undefined)	1.2	2	1	x	1.2	5
CC(=O)Nc1ccc(C(=O)NCC(=O)OCc2ccccc2F)cc1	1	26	0.7	-0.36	1.1	5
Cc1cc(S(=O)(=O)NCc2ccccc2)ccc1OCC(=O)Nc1cccc([N+](=O)[O-])c1	0.9	23	0.8	x	0.8	9
O=S(=O)(c1ccc(-c2ccccc2)cc1)N1CCOCC1	0.9	11	0.9	x	0.9	0
O=C1CCC/C(=N/Nc2ccc(Cl)cc2)C1	1.3	26	0.7	0.21	1.6	13
Cc1ccc2c(c1)c(N=Nc1cccc(C(=O)O)c1)c(O)n2C	1.2	59*	0.4	0.49	1.1	7
O=C(NCCc1c[nH]c2ccccc12)/C(=C/c1cccnc1)NC(=O)c1ccco1	1	6	0.9	0.39	1	11
CC(=O)Nc1cc(C(=O)NCCN2CCN(Cc3ccccc3)CC2)ccc1Sc1ccc(C)cc1	0.9	8	0.9	-1.5	0.9	2
CC12CCC(C(=O)N(CSC(=S)N/N=C\c3ccccc3Cl)C1=O)C2(C)C (centres undefined)	0.9	46	0.5	0.74	0.9	-4
COc1cc2c(cc1NC(=S)Nc1cccc3ccccc13)oc1ccccc12	0.6	0	1	1.4*	0.9	10
Brc1c(NC2=NCCN2)ccc2nccnc12	0.5	59*	0.4	x	0.4	26
